The source made the active and inactive calls. No cut-off for these calls is given here.
Tests used:
[1] = system: HUVEC; assay: Cytotoxicity against HUVEC cells assessed as inhibition of cell proliferation measured after 72 hrs by MTT assay; format: cell-based; details: Homo sapiens
Method in brief: (§1)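 Cells (A549, PC-3, HeLa, HUVEC) grown in DMEM with 10% FBS at 37 °C, 5% CO₂. Seeded at 5 × 10⁴ cells/well and allowed 24 h to attach, then exposed 72 h to a concentration series from DMSO stocks. MTT was added for 4 h and formazan dissolved in DMSO, read at 490 nm. Survival taken relative to untreated control. IC50 by Bliss method, three repeats.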

[2] = system: HeLa; assay: Anticancer activity against human HeLa cells assessed as inhibition of cell proliferation measured after 72 hrs by MTT assay; format: functional, cell-based; method in brief: as §1
[3] = system: A549; assay: Anticancer activity against human A549 cells assessed as inhibition of cell proliferation measured after 72 hrs by MTT assay; format: functional, cell-based; details: A549, 72 h; method in brief: as §1
[4] = system: PC-3; assay: Anticancer activity against human PC3 cells assessed as inhibition of cell proliferation measured after 72 hrs by MTT assay; format: functional, cell-based; details: PC-3, 72 h; method in brief: as §1
[5] = system: HeLa; assay: Induction of cell cycle arrest in human HeLa cells assessed as accumulation at G2/M phase at 0.5 uM measured after 24 hrs by propidium iodide/RNAse staining based flow cytometry (reference value: 10.7%); format: functional
[6] = system: HeLa; assay: Induction of apoptosis in human HeLa cells assessed as viable cells at 0.5 uM measured after 24 hrs by Annexin-V-FITC and PI staining based flow cytometry (reference value: 96.3%); format: functional; details: read-out: Activity
Method in brief: (§2)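 HeLa cells were treated 24 h, washed twice in PBS and resuspended in binding buffer. Stained with annexin V-FITC and PI for 30 min in the dark at room temperature, then analysed by flow cytometry.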

[7] = system: HeLa; assay: Induction of apoptosis in human HeLa cells assessed as early apoptotic cells at 0.5 uM measured after 24 hrs by Annexin-V-FITC and PI staining based flow cytometry (reference value: 2.58%); format: functional; method in brief: as §2
[8] = system: HeLa; assay: Induction of apoptosis in human HeLa cells assessed as cell membrane integrity loss, chromatin condensation and apoptotic body formation by measuring reduction in green fluorescence intensity at 0.5 uM measured after 24 hrs by AO/EB dual staining based fluorescence microscopy; format: functional
[9] = system: HeLa; assay: Induction of intracellular reactive oxygen species generation in human HeLa cells at 0.5 uM measured after 24 hrs by DCFH-DA staining based flow cytometry (reference value: 6.47%); format: functional
[10] = system: HeLa; assay: Induction of apoptosis in human HeLa cells assessed as mitochondrial membrane potential dissipation at 0.5 uM incubated for 24 hrs by JC-1 staining based flow cytometry (reference value: 6.6%); format: functional
[11] = system: HeLa; assay: Induction of apoptosis in human HeLa cells assessed as upregulation of Bax protein expression at 0.5 uM measured after 24 hrs by western blot analysis; format: functional, cell-based
Method in brief: (§3)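 HeLa cells were treated 24 h at 37 °C and lysed in buffer containing PMSF. Protein quantified by BCA, equal amounts separated by SDS-PAGE and transferred to nitrocellulose. Blocked in 5% milk, primary antibodies overnight at 4 °C, peroxidase secondary 2 h at 25 °C. Detection by chemiluminescence, β-actin as loading control.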

[12] = system: HeLa; assay: Induction of apoptosis in human HeLa cells assessed as down regulation of Bcl-2 protein expression at 0.5 uM measured after 24 hrs by western blot analysis; format: functional, cell-based; method in brief: as §3
[13] = system: HeLa; assay: Induction of apoptosis in human HeLa cells assessed as upregulation of caspase-3 protein expression at 0.5 uM measured after 24 hrs by western blot analysis; format: functional, cell-based; method in brief: as §3
[14] = system: HeLa; assay: Induction of apoptosis in human HeLa cells assessed as upregulation of PARP protein expression at 0.5 uM measured after 24 hrs by western blot analysis; format: functional, cell-based; method in brief: as §3
[15] = system: HeLa; assay: Inhibition of cell migration in human HeLa cells at 0.5 uM measured after 24 hrs by wound healing assay (reference value: 61%); format: functional
Method in brief: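 Confluent HeLa monolayers were scratched with a pipette tip and washed with ice-cold PBS. Incubated 24 h at 37 °C in DMEM/10% FBS containing compound. Wounds were photographed at 0 and 24 h and migration distance measured manually.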

[16] = system: HeLa; assay: Inhibition of IDO1 expression in hIFNgamma-stimulated human HeLa cells at 0.5 uM measured after 24 hrs by western blot assay; format: functional; method in brief: as §3
[17] = system: HeLa; assay: Antitumor activity against human HeLa cells xenografted in BALB/c mouse assessed as inhibition of tumor volume at 30 mg/kg/day, iv administered for 21 days by caliper analysis; format: functional; details: 504 h, time 21 day
Method in brief: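 Male BALB/c nude mice, five weeks old, 18-22 g. Inoculated subcutaneously in the right armpit with 1 × 10⁷ HeLa cells/0.1 mL. At 120-150 mm³, randomized to four groups of five. Once-daily tail-vein injection for 21 days in Tween 80/physiological saline; controls received saline. Tumor volume measured every 2 days by caliper, V = AB²/2.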

[18] = Toxicity in BALB/c nude mouse transfected with human HeLa cells assessed as body weight changes at 30 mg/kg/day, iv for 21 days; format: organism-based; details: in vivo, 504 h, time 21 day
Method in brief: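 Five-week-old male BALB/c nude mice (18-22 g) were inoculated s.c. in the right armpit with HeLa cells (1 × 10⁷ cells/0.1 mL/mouse). At a tumour volume of 120-150 mm³, mice were randomised, five per group. Dosing was i.v. via the tail vein once daily for 21 days, in Tween 80/physiological saline; controls got an equal volume of saline. Body weight was recorded every 2 days.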

[19] = Toxicity in BALB/c nude mouse transfected with human HeLa cells assessed as liver damage at 30 mg/kg/day, iv for 21 days by H&E staining based immunohistochemistry; format: organism-based; details: in vivo, 504 h, time 21 day
Method in brief: (§4)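 HeLa xenografts were grown s.c. in male BALB/c nude mice, which received i.v. tail-vein doses once daily for 21 days in Tween 80/saline vehicle, with saline controls. After 3 weeks the mice were sacrificed. Organs from one mouse per group were fixed in 4% paraformaldehyde, paraffin-embedded and sectioned. Sections were dewaxed, stained with Harris hematoxylin and eosin-phloxine, and examined microscopically for histopathologic changes.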

[20] = system: HeLa; assay: Induction of cell cycle arrest in human HeLa cells assessed as accumulation at G1 phase at 0.5 uM measured after 24 hrs by propidium iodide/RNAse staining based flow cytometry (reference value: 61.5%); format: functional
[21] = system: HeLa; assay: Induction of cell cycle arrest in human HeLa cells assessed as accumulation at S phase at 0.5 uM measured after 24 hrs by propidium iodide/RNAse staining based flow cytometry (reference value: 27.8%); format: functional
[22] = system: HeLa; assay: Induction of apoptosis in human HeLa cells assessed as late apoptotic cells at 0.5 uM measured after 24 hrs by Annexin-V-FITC and PI staining based flow cytometry (reference value: 0.199%); format: functional; method in brief: as §2
[23] = system: HeLa; assay: Induction of apoptosis in human HeLa cells assessed as necrotic cells at 0.5 uM measured after 24 hrs by Annexin-V-FITC and PI staining based flow cytometry (reference value: 0.956%); format: functional; method in brief: as §2
[24] = system: HeLa; assay: Induction of apoptosis in human HeLa cells assessed as cell membrane integrity loss, chromatin condensation and apoptotic body formation by measuring strengthened orange fluorescence intensity at 0.5 uM measured after 24 hrs by AO/EB dual staining based fluorescence microscopy; format: functional
[25] = system: HeLa; assay: Induction of apoptosis in human HeLa cells assessed as mitochondrial membrane potential dissipation by measuring increase in green fluorescence intensity at 0.5 uM incubated for 24 hrs by JC-1 staining based fluorescence microscopic analysis; format: functional, cell-based
[26] = Toxicity in BALB/c nude mouse transfected with human HeLa cells assessed as heart damage at 30 mg/kg/day, iv for 21 days by H&E staining based immunohistochemistry; format: organism-based; details: in vivo, 504 h, time 21 day; method in brief: as §4
[27] = Toxicity in BALB/c nude mouse transfected with human HeLa cells assessed as lung damage at 30 mg/kg/day, iv for 21 days by H&E staining based immunohistochemistry; format: organism-based; details: in vivo, 504 h, time 21 day; method in brief: as §4
[28] = Toxicity in BALB/c nude mouse transfected with human HeLa cells assessed as kidney damage at 30 mg/kg/day, iv for 21 days by H&E staining based immunohistochemistry; format: organism-based; details: in vivo, 504 h, time 21 day; method in brief: as §4
[29] = Toxicity in BALB/c nude mouse transfected with human HeLa cells assessed as spleen damage at 30 mg/kg/day, iv for 21 days by H&E staining based immunohistochemistry; format: organism-based; details: in vivo, 504 h, time 21 day; method in brief: as §4
[30] = Antitumor immunity against IFN-gamma stimulated human HeLa cells co-cultured with PHA-M-stimulated human PBMC cells assessed as induction of CD3+ T cell proliferation at 0.1 uM preincubated for 2 days measured after co-culturing with PBMC for 6 days by flow cytometry (reference value: 6 to 6.2%); format: functional; details: time 8 day
[31] = system: HeLa; assay: Inhibition of IDO1 expression in hIFNgamma-stimulated human HeLa cells assessed as decrease in kynurenine production at 0.1 uM measured after 48 hrs by reverse-phase HPLC analysis; format: functional
Method in brief: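 HeLa cells were given fresh L-tryptophan-containing medium with hIFN-γ (25 ng/mL) plus compound for 48 h. Collected cells were treated with 20% trichloroacetic acid and centrifuged. Supernatant analysed by reversed-phase HPLC (ODS column, acetonitrile/water, 1.0 mL/min, […]).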

Compound: COc1ccc(/C=C/C(=O)c2cc(OC)c(OC)c(OC)c2)cc1OC(=O)c1cccc(Cn2cc(CCOC(=O)CCC(=O)n3cc(C4CC(=O)NC4=O)c4cc(F)ccc43)nn2)c1 (stereo not given)
- IC50 [1]: 7.19 µM
- IC50 [2]: 0.49 µM
- IC50 [3]: 0.97 µM
- IC50 [4]: 1.56 µM

Compound: COc1ccc(/C=C\c2cc(OC)c(OC)c(OC)c2)cc1OC(=O)CCC(=O)n1cc(C2CC(=O)NC2=O)c2cc(F)ccc21 (stereo not given)
- IC50 [1]: 2.27 µM
- IC50 [2]: 0.27 µM
- IC50 [3]: 0.45 µM
- IC50 [4]: 0.62 µM

Compound: COc1ccc(/C=C\c2cc(OC)c(OC)c(OC)c2)cc1OC(=O)c1cccc(Cn2cc(CCOC(=O)CCC(=O)n3cc(C4CC(=O)NC4=O)c4cc(F)ccc43)nn2)c1 (stereo not given)
- IC50 [1]: 4.49 µM
- IC50 [2]: 0.39 µM
- IC50 [3]: 0.95 µM
- IC50 [4]: 0.85 µM

Compound: COc1ccc(/C=C/C(=O)c2cc(OC)c(OC)c(OC)c2)cc1OC(=O)c1cccc(Cn2cc(CCOC(=O)[C@H](N)Cc3cn(C)c4ccccc34)nn2)c1
- IC50 [1]: 3.73 µM
- IC50 [2]: 0.48 µM
- IC50 [3]: 0.71 µM
- IC50 [4]: 0.62 µM

Compound: COc1ccc(/C=C\c2cc(OC)c(OC)c(OC)c2)cc1O [COMBRETASTATIN A4]
- IC50 [1]: 0.98 µM
- IC50 [2]: 0.21 µM
- IC50 [3]: 0.47 µM
- IC50 [4]: 0.4 µM
- Activity [5]: 66.57%
- viability at 0.5 µM [6]: 63.3%
- Activity [7]: 25%
- Activity [8]: Active
- Activity [9]: 21.8%
- Activity [10]: 54.2%
- Activity [11]: Active
- Activity [12]: Active
- Activity [13]: Active
- Activity [14]: Active
- inhibition at 0.5 µM [15]: 79%
- inhibition [16]: inactive
- inhibition in vivo at 30 mg/kg/day [17]: 57.6%
- Activity [18]: Non-Toxic
- Activity [19]: Non-Toxic
- Activity [20]: 4.65%
- Activity [21]: 28.77%
- Activity [22]: 10.3%
- Activity [23]: 1.44%
- Activity [24]: Active
- Activity [25]: Active
- Activity [26]: Non-Toxic
- Activity [27]: Non-Toxic
- Activity [28]: Non-Toxic
- Activity [29]: Non-Toxic

Compound: COc1ccc(/C=C\c2cc(OC)c(OC)c(OC)c2)cc1OCCCOC(=O)[C@H](N)Cc1cn(C)c2ccccc12
- IC50 [1]: 3.11 µM
- IC50 [2]: 0.33 µM
- IC50 [3]: 0.53 µM
- IC50 [4]: 0.58 µM
- inhibition [16]: Active

Compound: COc1ccc(/C=C\c2cc(OC)c(OC)c(OC)c2)cc1OC(=O)[C@H](N)Cc1cn(C)c2ccccc12
- IC50 [1]: 2.53 µM
- IC50 [2]: 0.43 µM
- IC50 [3]: 0.68 µM
- IC50 [4]: 0.72 µM
- inhibition [16]: Active

Compound: COc1ccc(/C=C/C(=O)c2cc(OC)c(OC)c(OC)c2)cc1O
- IC50 [1]: 1.24 µM
- IC50 [2]: 0.35 µM
- IC50 [3]: 0.55 µM
- IC50 [4]: 0.64 µM

Compound: COc1ccc(/C=C/C(=O)c2cc(OC)c(OC)c(OC)c2)cc1OC(=O)CCC(=O)n1cc(C2CC(=O)NC2=O)c2cc(F)ccc21 (stereo not given)
- IC50 [1]: 4.76 µM
- IC50 [2]: 0.37 µM
- IC50 [3]: 1.28 µM
- IC50 [4]: 1.39 µM

Compound: Cn1cc(C[C@@H](N)C(=O)O)c2ccccc21 [INDOXIMOD]
- IC50 [1]: > 100 µM
- Activity [30]: 17.8%
- IC50 [2]: > 100 µM
- IC50 [3]: > 100 µM
- IC50 [4]: > 100 µM
- inhibition [16]: Active
- inhibition [31]: Active

— ChEMBL document CHEMBL4680166, “Dual-functional conjugates improving cancer immunochemotherapy by inhibiting tubulin polymerization and indoleamine-2,3-dioxygenase” (Eur J Med Chem, 2020)
